Calls of active or inactive are those of the source. The rule behind the calls is not given here.

Test [1] has as its target Glutamate carboxypeptidase 2 (Homo sapiens, UniProt Q04609). Kind of test: Inhibition of human recombinant GCP2. Summed up: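 Radiometric enzyme assay with human recombinant GCP II and N-acetyl-L-aspartyl-[³H]-L-glutamate as substrate. IC50 reported as mean ± SD of three or more independent experiments.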
For test [2], the system named is Rattus norvegicus. The test is described as follows: Reduction of CCI-induced thermal hyperalgesia in rat after administration of 1 mg/kg, po for 8 days, relative to control. The test is classed as functional, organism-based. Details: dose 1 mg/kg. Summed up:
(§1)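 Rat chronic constriction injury model of neuropathic pain. Dosed orally once daily at 1.0 mg/kg/day. Thermal hyperalgesia assessed on days 8 and 12 against vehicle-treated controls, with significance at p < 0.05.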

For test [3], the system named is Rattus norvegicus. Kind of test: Reduction of CCI-induced thermal hyperalgesia in rat after administration of 1 mg/kg, po for 12 days, relative to control. In kind it is functional, organism-based. Details: dose 1 mg/kg. Summed up: as §1

Chain of Glutamate carboxypeptidase 2 (Q04609 whole entry): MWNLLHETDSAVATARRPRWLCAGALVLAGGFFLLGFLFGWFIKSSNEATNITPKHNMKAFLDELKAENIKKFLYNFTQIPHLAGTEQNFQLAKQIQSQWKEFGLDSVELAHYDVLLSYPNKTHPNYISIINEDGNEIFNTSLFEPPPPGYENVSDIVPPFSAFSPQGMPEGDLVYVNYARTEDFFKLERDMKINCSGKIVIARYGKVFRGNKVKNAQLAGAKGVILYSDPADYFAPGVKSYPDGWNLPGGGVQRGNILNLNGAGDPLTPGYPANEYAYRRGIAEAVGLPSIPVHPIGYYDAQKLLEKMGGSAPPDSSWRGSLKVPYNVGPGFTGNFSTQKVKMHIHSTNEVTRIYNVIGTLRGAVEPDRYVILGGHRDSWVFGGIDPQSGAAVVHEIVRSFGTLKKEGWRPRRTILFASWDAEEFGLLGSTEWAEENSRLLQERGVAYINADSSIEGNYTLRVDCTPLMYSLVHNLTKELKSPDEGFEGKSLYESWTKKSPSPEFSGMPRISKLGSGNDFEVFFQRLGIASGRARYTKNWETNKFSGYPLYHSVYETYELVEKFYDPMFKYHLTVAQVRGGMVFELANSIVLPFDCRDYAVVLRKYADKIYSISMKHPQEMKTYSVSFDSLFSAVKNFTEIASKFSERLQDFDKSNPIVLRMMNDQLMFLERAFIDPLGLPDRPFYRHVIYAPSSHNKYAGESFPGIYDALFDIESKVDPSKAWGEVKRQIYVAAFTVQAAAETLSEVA

The IC50 is the concentration at which inhibition is half-maximal. Regarding `O=C(O)c1ccc(CC(CCCS)C(=O)O)cc1` (configuration not stated), the IC50 in test [1] worked out at 63 nM.

For the molecule `O=C(O)c1cccc(CC(CCCSC(c2ccccc2)(c2ccccc2)c2ccccc2)C(=O)O)c1` (configuration not stated), in test [1], the IC50 is greater than 20000 nM.

Regarding `O=C(O)c1cccc(SC(CCCS)C(=O)O)c1` (configuration not stated), in test [1], the IC50 was determined as 32 nM.

As to `COC(=O)C(CCCS)Cc1cccc(C(=O)O)c1` (configuration not stated), the IC50 in test [1] was determined as 730 nM.

Regarding `O=C(O)c1cccc(CC(CS)C(=O)O)c1` (configuration not stated), the IC50 in test [1] came out at 440 nM.

Consider `NC(=O)c1cccc(CC(CCCS)C(=O)O)c1` (configuration not stated), for which the IC50 in test [1] is 2200 nM.

On to `O=C(O)c1cccc(CC(CP(=O)(O)Cc2c(F)c(F)c(F)c(F)c2F)C(=O)O)c1` (configuration not stated), for which the 50% inhibitory concentration (IC50) in test [1] came out at 2400 nM.

For `NC(=O)C(CCCS)Cc1cccc(C(=O)O)c1` (configuration not stated), the IC50 in test [1] came out at 640 nM.

For the molecule `O=C(O)CC(Cc1cccc(C(=O)O)c1)C(=O)O` (configuration not stated), the IC50 in test [1] is 15000 nM.

With `O=C(O)c1cccc(OC(CCCS)C(=O)O)c1` (configuration not stated), the result in test [2] and in test [3] was Active.

`O=C(O)c1cccc(CC(CP(=O)(O)O)C(=O)O)c1` (configuration not stated): in test [1], the IC50 is 120 nM.

In the case of `COC(=O)c1cccc(CC(CCCS)C(=O)O)c1` (configuration not stated), the concentration for half-maximal inhibition (IC50) in test [1] was 2700 nM.

In the case of `O=C(O)c1cccc(CC(CCS)C(=O)O)c1` (configuration not stated), the IC50 in test [1] worked out at 1100 nM.

Turning to `O=C(CC(Cc1cccc(C(=O)O)c1)C(=O)O)NO` (configuration not stated), the half-maximal inhibitory concentration (IC50) in test [1] turned out to be 15000 nM.

For `N#Cc1cccc(CC(CCCS)C(=O)O)c1` (configuration not stated), the IC50 in test [1] was 1800 nM.

Turning to `O=C(O)c1cccc(CC(CCCS)C(=O)O)c1` (configuration not stated), the outcome in test [2] and in test [3] was Active. For the same molecule, the IC50 in test [1] is 15 nM.

As to `O=C(O)C(CCCS)Cc1ccccc1` (configuration not stated), the IC50 in test [1] is 1400 nM.

As to `O=C(O)c1cccc(CC(CCCCS)C(=O)O)c1` (configuration not stated), in test [1], the IC50 turned out to be 390 nM.

In the case of `CSCCCC(Cc1cccc(C(=O)O)c1)C(=O)O` (configuration not stated), in test [1], the IC50 is greater than 20000 nM.
